These results are taken from PubChem BioAssay AID623869 (Vanderbilt High Throughput Screening Facility, 2012).

Hit rate of the full screen: of about 2,100 compounds, about 75 (4%) were called active. This is one part of a sample in which actives are shown more often than they occur.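 How the source made its calls: active means calcium fluorescence trace judged by eye to show a response, as agonist, enhancer of the glutamate response, or inhibitor; inactive means trace judged by eye to show no response.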

Metabotropic glutamate receptor 8 (Rattus norvegicus), sequence (P70579 whole entry, looked up): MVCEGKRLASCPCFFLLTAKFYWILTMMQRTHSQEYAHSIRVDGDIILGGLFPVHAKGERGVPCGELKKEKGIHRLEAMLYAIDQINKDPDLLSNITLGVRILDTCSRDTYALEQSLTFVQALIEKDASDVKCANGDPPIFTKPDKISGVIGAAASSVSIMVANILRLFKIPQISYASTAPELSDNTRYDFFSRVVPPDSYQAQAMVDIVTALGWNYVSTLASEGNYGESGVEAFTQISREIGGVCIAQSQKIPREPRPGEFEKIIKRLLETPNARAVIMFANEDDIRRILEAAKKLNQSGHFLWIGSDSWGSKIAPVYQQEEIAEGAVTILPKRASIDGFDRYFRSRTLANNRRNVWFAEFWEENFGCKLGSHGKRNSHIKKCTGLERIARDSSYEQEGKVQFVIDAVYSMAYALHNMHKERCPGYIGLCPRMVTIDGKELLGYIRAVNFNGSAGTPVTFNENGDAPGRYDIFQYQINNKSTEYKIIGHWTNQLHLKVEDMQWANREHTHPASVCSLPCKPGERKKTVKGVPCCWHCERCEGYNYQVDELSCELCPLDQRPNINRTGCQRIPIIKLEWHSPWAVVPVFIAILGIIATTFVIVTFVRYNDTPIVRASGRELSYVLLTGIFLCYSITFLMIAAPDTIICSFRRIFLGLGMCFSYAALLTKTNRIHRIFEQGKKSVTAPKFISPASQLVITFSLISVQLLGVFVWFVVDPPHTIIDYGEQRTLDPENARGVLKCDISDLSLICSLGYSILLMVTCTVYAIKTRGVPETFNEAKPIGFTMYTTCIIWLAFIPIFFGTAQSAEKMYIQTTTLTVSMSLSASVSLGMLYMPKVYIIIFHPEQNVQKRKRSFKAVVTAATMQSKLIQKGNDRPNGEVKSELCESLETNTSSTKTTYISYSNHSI

The target of the experiment is Metabotropic glutamate receptor 8 (Rattus norvegicus) (UniProt P70579). Nature of the experiment: rat mGlu8 modulation via Gqi9 calcium signal, confirmation, counter-screen for GIRK activator project, cell-based, HEK293 rmGlu8, Gqi9 chimera, Fluo-4 calcium (AID 623869). As to conditions: HEK293 rmGlu8/Gqi9 calcium flux, Fluo-4 fluorescence; glutamate at EC20 added after compound. Summed up:
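Material: rat mGlu8 HEK-293 cells with transient Gqi9. Medium: HEPES-buffered HBSS, pH 7.4. Compound: one dose, 20 µM addition solution, 0.2% DMSO. Schedule: compound 4 min before glutamate, then 2 min recording. Technique: Fluo-4 calcium fluorescence sampled at 1 Hz.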
A general note: The purpose of a counterscreen is to sort out artefacts and off-target activity.
As to `CCN(CC)C(=O)CSc1nc2ccccc2c(=O)n1-c1ccccc1OC`, the outcome was “inactive; 0”.

Regarding `CCCCOc1ccc(C(=O)NNC(=S)NC(=O)CC)cc1`, the outcome is “inactive; 0”.

With `CCc1c(C)c(C#N)c2nc3ccccc3n2c1NCc1ccco1`, the outcome was “inactive; 0”.

Regarding `COc1cc(/C=C2\SC(=S)NC2=O)ccc1OS(=O)(=O)c1ccccc1`, the outcome was “active; 2”.

On to `CNc1nc(Cl)nc(NC(C)(C)C)n1`, for which the outcome is “active; 2”.

Consider `Cc1cc(C)c2nc(SCC(=O)NCCC3=CCCCC3)cc(C)c2c1`, for which the outcome was “inactive; 0”.

On to `COc1ccc2nc(/N=C/c3c(C)[nH]n(-c4ccc(C)cc4)c3=O)sc2c1`, for which the outcome was “inactive; 0”.

Turning to `Cc1ccc(C(=O)CC(=O)c2cc(Cl)ccc2O)cc1`, the outcome is “inactive; 0”.

For `O=C(NC(=S)Nc1ccccc1Cl)c1csnn1`, the outcome is “inactive; 0”.

Consider `COC(=O)c1ccc(C(=O)NC(=S)Nc2nc3c(s2)CCCC3)cc1`, for which the outcome is “inactive; 0”.

As for `O=C(NN=C(Cc1ccccc1)Cc1ccccc1)c1ccc(F)cc1`, the outcome is “inactive; 0”.

`CCOc1cc(-c2noc(-c3cccnc3)n2)ccc1OC`: the outcome is “inactive; 0”.

On to `Cc1ccc(Nc2cc(C)nn2-c2nc(C)cc(=O)[nH]2)cc1`, for which the outcome is “active; -1”.

For the compound `Cc1ccc(C)c(C(=O)c2c(C)nc3sccn23)c1`, the outcome is “active; -1”.

For the compound `CC(=O)c1cccc(NC(=S)NC(=O)c2cccc(Cl)c2)c1`, the outcome is “inactive; 0”.

Turning to `C=CCN(CC=C)C(=S)NC(=O)c1ccc(C)c(Br)c1`, the outcome is “inactive; 0”.

`Cc1ccccc1-n1c(SCc2ccccn2)nc2n[nH]c(C)c2c1=N`: the outcome is “active; 2”.

Turning to `Cc1ccc(OCC(=O)NNC(=O)C(C)Sc2ncnc3sc(C)c(C)c23)cc1` (stereo unspecified), the outcome is “inactive; 0”.

Take `CC1(C)Cc2c(sc3[nH]c(=S)n(Cc4ccco4)c(=O)c23)CO1`: the outcome was “inactive; 0”.

Consider `FC(F)(F)c1cnc(NNC(=S)Nc2ccc(Cl)cc2)c(Cl)c1`, for which the outcome is “inactive; 4”.

As to `Cc1cc(C)c2nc(NC(=O)c3cc(C)on3)sc2c1`, the outcome is “inactive; 0”.

Turning to `CC(C)Sc1nc2c(c(=O)[nH]1)C(c1cccs1)C1=C(CC(C)(C)CC1=O)N2` (stereo unspecified), the outcome was “inactive; 0”.

As for `O=c1c2ccccc2nc(-c2cccc(Cl)c2)n1O`, the outcome is “inactive; 0”.

For `CCC1CCCCN1C(=S)NC(=O)c1ccc([N+](=O)[O-])cc1` (stereo unspecified), the outcome was “inactive; 0”.

Consider `O=C(NC(=S)N1CCCc2ccccc21)c1ccc(Br)cc1`, for which the outcome is “inactive; 0”.

`COc1ccc(C(=O)NC(=S)NNC(=O)CCc2ccccc2)cc1`: the outcome was “active; 1”.

Consider `S=c1[nH]nc(-c2cc3c(s2)-c2ccccc2CC3)o1`, for which the outcome was “active; -1”.

On to `O=C(c1ccco1)N1CCN(c2ncnc3scc(-c4cccs4)c23)CC1`, for which the outcome was “active; 2”.

For `O=C1OC2(CCCCC2)OC(=O)C1=CNc1nc2ccccc2s1`, the outcome is “inactive; 0”.

As for `COCCNC(=O)CCCCCn1c(=S)[nH]c2ccccc2c1=O`, the outcome was “inactive; 0”.

On to `Cc1ccc(C)c(NC(=S)NNC(=O)c2csc(C(C)C)c2)c1`, for which the outcome is “inactive; 0”.
